Series [1] in a line: Solubility in DMSO. In kind it is physicochemical. In a few lines:
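Compound dissolved in DMSO with sonication; maximal volume before precipitation measured and used to calculate saturation solubility.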

In series [2] the test system is A549. Put plainly: Growth inhibition of human A549 cells. It is filed as functional. In a few lines: (§1)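 Cells seeded per well: NUGC-3 4500, HONE-1 6000, MCF-7 6500, NCI-H460 2500, HepG2 10000, A549 5000; A549 grown in RPMI 1640 with 2 g/L NaHCO₃, 2 mM L-glutamine and 10% FBS. GI₅₀ = concentration giving 50% growth inhibition, mean of at least three experiments each in duplicate. Paclitaxel served as positive control.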

A short description of series [3]: Solubility in DMA. In kind it is physicochemical.
The test system of another series is HepG2. Put plainly: Growth inhibition of human HepG2 cells. In kind it is functional. In a few lines:
as §1

Series [4] deals with NCI-H460. Put plainly: Growth inhibition of human NCI-H460 cells. It is filed as functional. In a few lines:
as §1

A short description of series [5]: Cytotoxicity against mouse RAW264.7 cells. In kind it is cell-based. In a few lines:
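RAW264.7 cells stimulated with LPS/IFNγ and compound-treated in parallel with the NO assay; CC50 taken as concentration giving 50% inhibition of cell growth. Mean of at least three experiments, each in duplicate.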

The test system of a further series is NUGC-3. Put plainly: Growth inhibition of human NUGC3 cells. In kind it is functional. In a few lines:
as §1

Series [6] in a line: Growth inhibition of human HONE1 cells. It is filed as functional. A digest of the protocol:
as §1

For series [7], the system named is MCF7. The experiment in a line: Growth inhibition of human MCF7 cells. In kind it is functional. A digest of the protocol:
as §1

For series [8], the system named is RAW264.7. Put plainly: Antiinflammatory activity in mouse RAW264.7 cells assessed as inhibition of LPS-induced nitric oxide production incubated for 18 hrs by nitrate/nitrite assay. It is filed as functional, cell-based. Particulars: RAW264.7, 18 h. In a few lines: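 RAW264.7 seeded 65000 cells/well, cultured 24 h, then medium replaced with complete medium containing IFNγ (20 ng/mL)/LPS (5 μg/mL) plus compound at various concentrations for 18 h; nitric oxide measured by Nitrate/Nitrite kit. EC50 as mean of at least three experiments, each in duplicate.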

Series [9] deals with Transmissible gastroenteritis virus. The experiment in a line: Antiviral activity against Transmissible gastroenteritis virus infected in ST cells pre-treated 2 hrs before virus infection measured 6 hrs post virus infection by immunofluorescent assay. It is filed as functional, organism-based. Particulars: Alphacoronavirus 1, ST. A digest of the protocol:
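ST cells, with or without 2 h compound pretreatment (10 concentrations), infected with TGEV at MOI 10. Immunofluorescence with anti-spike and anti-nucleocapsid antibodies at 6 hpi. EC50 from dose–response curves, mean of at least three experiments, each in duplicate.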

The test system of a further series is SF-268. Put plainly: Growth inhibition of human SF268 cells. In kind it is functional. A digest of the protocol: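 SF-268 glioblastoma cells seeded 7500 cells/well in 96-well plates; growth inhibition measured with compound. GI50 as mean of at least three experiments, each in duplicate; paclitaxel positive control.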
The nature of series [10]: Oral bioavailability in Sprague-Dawley rat at 3 mg/kg by HPLC-MS method. It is filed as ADME, organism-based. Conditions: in vivo. In a few lines: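 Male rats (330−380 g, 9−10 weeks), jugular vein cannula implanted 1 day before, fasted. 3 mg/kg given iv or orally (n = 3) in DMA/PEG400 30/70 v/v. Blood (150 μL) drawn at 0, 2, 5 (iv only), 15, 30 min and 1, 2, 4, 6, 8, 12, 24 h; plasma analysed by HPLC-MS; noncompartmental analysis.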

In series [11] the test system is MCF7. Put plainly: Induction of c-Jun protein accumulation in human MCF7 cells incubated for 24 hrs by Western blotting. It is filed as functional, cell-based. (In western blotting, separated proteins are transferred to a membrane and probed.)
The subject of series [12] is A549. The experiment in a line: Down regulation of cyclin A2 expression in human A549 cells incubated for 24 hrs by Western blotting. It is filed as functional, cell-based.
Series [13] deals with Transmissible gastroenteritis virus. The experiment in a line: Antiviral activity against Transmissible gastroenteritis virus infected in ST cells assessed as reduction in caspase-3 activation pre-treated before virus infection measured 16 hrs post virus infection by Western blotting. In kind it is functional, organism-based. In a few lines: (§2)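 ST cells pretreated with compound, then infected with TGEV. Western blot for nucleocapsid (N) protein, caspase 3 (cleavage of procaspase 3) and GAPDH at 16 hpi. Representative of at least three independent experiments.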

The test system of series [14] is RAW264.7. Put plainly: Reduction in LPS/INFgamma-induced iNOS protein expression in mouse RAW264.7 cells incubated for 20 hrs by Western blotting. It is filed as functional, cell-based. In a few lines:
(§3)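 LPS/IFNγ-stimulated RAW264.7 cells treated with compound for 20 h. iNOS, COX-2 and GAPDH detected by Western blot; representative of at least three independent experiments.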

The subject of series [15] is Transmissible gastroenteritis virus. The experiment in a line: Antiviral activity against Transmissible gastroenteritis virus infected in ST cells assessed as reduction in N-protein expression pre-treated before virus infection measured 16 hrs post virus infection by Western blotting. In kind it is functional, organism-based. A digest of the protocol:
as §2

Series [16] has as its system NCI-H460. The experiment in a line: Induction of c-Jun protein accumulation in human NCI-H460 cells incubated for 24 hrs by Western blotting. In kind it is functional, cell-based.
Series [17] deals with RAW264.7. The experiment in a line: Reduction in LPS/INFgamma-induced COX2 protein expression in mouse RAW264.7 cells incubated for 20 hrs by Western blotting. It is filed as functional, cell-based. A digest of the protocol:
as §3

Series [18] has as its system MCF7. Put plainly: Down regulation of cyclin A2 expression in human MCF7 cells incubated for 24 hrs by Western blotting. It is filed as functional, cell-based.
The test system of series [19] is A549. Put plainly: Induction of c-Jun protein accumulation in human A549 cells incubated for 24 hrs by Western blotting. It is filed as functional, cell-based.
The test system of series [20] is NCI-H460. The experiment in a line: Down regulation of cyclin A2 expression in human NCI-H460 cells incubated for 24 hrs by Western blotting. It is filed as functional, cell-based.

Values after ≈ are worked out from the molar mass of the structure shown. Active and inactive are the calls of the source. No cut-off for these calls is given here.

These results are taken from ChEMBL document CHEMBL2177013, “Synthesis and biological evaluation of tylophorine-derived dibenzoquinolines as orally active agents: exploration of the role of tylophorine e ring on biological activity” (J Med Chem, 2012).

One may read the solubility as how much of the substance goes into solution per volume. A high value points to a readily soluble substance. As a reminder, the GI50 is the concentration at which growth is held to half of that of the control. A word on the CC50: it is the concentration at which the toxic effect on the cells reaches its halfway point. A low value points to greater toxicity to the cells. One may read the EC50 as the concentration giving half of the maximal effect. In general, bioavailability refers to the share of a dose that reaches the circulation, judged against a reference dose that is usually intravenous.

`CCN1CCc2c(c3cc(OC)c(OC)cc3c3cc(OC)c(OC)cc23)C1`: the solubility in series [1] was 50 mM (≈ 19.1 mg/mL); in series [3], “soluble”. The GI50 with A549 [2] was found to be 970 nM; in the series with HepG2, 1000 nM; in the series on NCI-H460 [4], 1010 nM; in the series with NUGC-3, 620 nM; in series [6] it was 1570 nM; with MCF7 [7] it was 750 nM. The molecule also displayed a CC50 in series [5] above 4 µM. Further, the EC50 was found to be 1420 nM in the series with RAW264.7 [8] and 1650 nM in series [9].

On to `COc1cc2c3c(c4cc(OC)c(OC)cc4c2cc1OC)CN1CCCCCC1C3` (centres undefined), for which the GI50 is 960 nM with SF-268; 930 nM in the series on NCI-H460 [4]; 620 nM with NUGC-3; 1150 nM in series [6]; 960 nM in the series on MCF7 [7]. For the same molecule, the EC50 in series [9] came out at 1050 nM.

With `COc1cc2c3c(c4cc(OC)c(OC)cc4c2cc1OC)CN1CCCCC1C3` (centres undefined), the solubility in series [1] was 12.3 mM (≈ 5.01 mg/mL); in [3] it was “soluble”. The GI50 worked out at 140 nM with SF-268; 100 nM with NCI-H460 [4]; 140 nM in the series with NUGC-3; 140 nM in [6]; 110 nM with MCF7 [7]. In addition, the bioavailability in series [10] is 53%. In addition, the EC50 in series [9] turned out to be 30 nM.

With `CCCCN1CCc2c(c3cc(OC)c(OC)cc3c3cc(OC)c(OC)cc23)C1`, the solubility was 45 mM (≈ 18.4 mg/mL) in [1] and “soluble” in series [3]. Moreover, the GI50 turned out to be 2220 nM with A549 [2]; 3040 nM in the series with HepG2; 2050 nM in the series on NCI-H460 [4]; 1930 nM with NUGC-3; 2750 nM in series [6]; 1970 nM with MCF7 [7]. For the same molecule, the EC50 in series [9] was determined as 4390 nM.

For `CCN1Cc2c(c3cc(OC)c(OC)cc3c3cc(OC)c(OC)cc23)C(O)C1` (centres undefined), the GI50 stood at 190 nM in the series with A549 [2]; 360 nM in the series on HepG2; 170 nM in the series with NCI-H460 [4]; 150 nM with NUGC-3; 440 nM in [6]; 160 nM in the series on MCF7 [7]. Also, the outcome (with MCF7 [11]; in the series on A549 [12]; in [13]; with RAW264.7 [14]; in series [15]; in the series with NCI-H460 [16]) was Active. In addition, the outcome with RAW264.7 [17], in the series on MCF7 [18], in the series with A549 [19] and in the series on NCI-H460 [20] was Active. In series [5], the CC50 was above 2 µM. Moreover, the EC50 in the series with RAW264.7 [8] turned out to be 380 nM; in [9] it was 340 nM.

Consider `COc1ccc(C2=C(c3ccc(OC)c(OC)c3)CN3CCC[C@H]3C2)cc1OC`, for which the GI50 in the series with SF-268 was found to be 24200 nM; in the series on NCI-H460 [4], 17000 nM; in the series on NUGC-3, 14500 nM; in series [6] it was 17300 nM; in the series with MCF7 [7], 18500 nM. For the same molecule, in series [9], the EC50 is 15400 nM.

With `COc1cc2c3c(c4cc(OC)c(OC)cc4c2cc1OC)CN(C(C)C)CC3`, the GI50 in the series on A549 [2] is 380 nM; in the series with HepG2, 670 nM; with NCI-H460 [4], 290 nM; with NUGC-3, 320 nM; in [6], 940 nM; with MCF7 [7], 340 nM. For the same molecule, the result (in the series with MCF7 [11]; in the series with A549 [12]; in series [13]; with RAW264.7 [14]; in [15]; in the series with NCI-H460 [16]) was Active. The outcome in the series on RAW264.7 [17], with MCF7 [18], in the series on A549 [19] and in the series on NCI-H460 [20] was Active. This molecule came in with a CC50 in series [5] above 4 µM. Also, the results for the EC50 (in the series on RAW264.7 [8]; in series [9]) were 860 nM and 600 nM, respectively.
